How the values were obtained:
A549 = assay: Cytotoxicity against human A549 cells by MTT assay; type: functional, cell-based
How it was run: (§1)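 Panel of human tumour lines: A549 lung adenocarcinoma, BGC-823 stomach cancer, MCF-7 breast cancer, Bel7402 hepatoma and HCT-8 colon cancer. Activity reported as IC50 in μg/mL.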

BGC-823 = assay: Cytotoxicity against human BGC823 cells by MTT assay; type: functional, cell-based; how it was run: as §1
MCF7 = assay: Cytotoxicity against human MCF7 cells by MTT assay; type: functional, cell-based; how it was run: as §1
Bel-7402 = assay: Cytotoxicity against human Bel7402 cells by MTT assay; type: functional, cell-based; how it was run: as §1
HCT-8 = assay: Cytotoxicity against human HCT8 cells by MTT assay; type: functional, cell-based; how it was run: as §1
Staphylococcus aureus = assay: Antimicrobial activity against Staphylococcus aureus; type: functional
How it was run: (§2)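 Whole-organism tests on S. aureus, E. coli and the yeast C. albicans. Potency reported as MIC50 in μg/mL.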

Escherichia coli = assay: Antimicrobial activity against Escherichia coli; type: functional; how it was run: as §2
Candida albicans = assay: Antimicrobial activity against Candida albicans; type: functional; how it was run: as §2

Row | SMILES | MIC (Staphylococcus aureus) | MIC (Escherichia coli) | MIC (Candida albicans) | IC50 (A549) | IC50 (BGC-823) | IC50 (MCF7) | IC50 (Bel-7402) | IC50 (HCT-8)
1 | CC(=O)/C=C/c1cc(O)c(O)c(Br)c1Br | – | – | – | > 10 µg/mL | > 10 µg/mL | > 10 µg/mL | > 10 µg/mL | > 10 µg/mL
2 | COC(=O)C(Cc1cc(O)c(O)c(Br)c1Br)c1cc(O)c(OC)c(Br)c1 (configuration not stated) | – | – | – | > 10 µg/mL | > 10 µg/mL | > 10 µg/mL | > 10 µg/mL | > 10 µg/mL
3 | COc1c(O)cc(C(=O)O)cc1Br | > 100 µg/mL | > 100 µg/mL | > 100 µg/mL | > 10 µg/mL | > 10 µg/mL | > 10 µg/mL | > 10 µg/mL | > 10 µg/mL

Continued, in another order:

Row | MIC (Staphylococcus aureus) | MIC (Escherichia coli) | MIC (Candida albicans) | SMILES | IC50 (A549) | IC50 (BGC-823) | IC50 (MCF7) | IC50 (Bel-7402) | IC50 (HCT-8)
4 | > 100 µg/mL | > 100 µg/mL | > 100 µg/mL | COc1c(O)cc(C(Cc2cc(O)c(O)c(Br)c2Br)C(=O)O)cc1Br (configuration not stated) | > 10 µg/mL | > 10 µg/mL | > 10 µg/mL | > 10 µg/mL | > 10 µg/mL
5 | > 100 µg/mL | > 100 µg/mL | > 100 µg/mL | C[S+]([O-])Cc1cc(O)c(O)c(Br)c1Br (configuration not stated) | > 10 µg/mL | > 10 µg/mL | > 10 µg/mL | > 10 µg/mL | > 10 µg/mL
6 | > 100 µg/mL | > 100 µg/mL | > 100 µg/mL | COC(=O)Cc1cc(O)c(OC)c(Br)c1 | > 10 µg/mL | > 10 µg/mL | > 10 µg/mL | > 10 µg/mL | > 10 µg/mL

Source: ChEMBL document CHEMBL1151235, “Bromophenol derivatives from the red alga Rhodomela confervoides” (J Nat Prod, 2004)
